Each block holds one molecule with its values, some of them ahead of it.
Legend:
[1] = Permeability surface area for passive diffusion in MDCK2 cells assessed as transport at 3 to 200 uM after 0.5 to 1 hrs by HPLC method; assay type: ADME, cell-based, Canis lupus familiaris; conditions: dog, mdck-ii
In short: (§1)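 PS_D (passive diffusion) derived from observed permeability of single PAN isomers across empty-vector (pcDNA3.1) MDCKII monolayers (TEER >200 Ω·cm²). Both A→B and B→A directions in serum-free Opti-MEM I at 37°C, with [3H]mannitol as paracellular marker. Receiver sampled at 0.5 and 1 h, PAN measured by HPLC-UV. PS_D calculated from a three-compartment model equation at each donor concentration.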

[2] = Permeability surface area for passive diffusion in MDCK2 cells assessed as transport at 3 uM after 0.5 to 1 hrs by HPLC method; assay type: ADME, cell-based, Canis lupus familiaris; conditions: dog, mdck-ii; in short: as §1
[3] = Permeability surface area for passive diffusion in MDCK2 cells assessed as transport at 50 uM after 0.5 to 1 hrs by HPLC method; assay type: ADME, cell-based, Canis lupus familiaris; conditions: dog, mdck-ii; in short: as §1
[4] = Permeability surface area for passive diffusion in MDCK2 cells assessed as transport at 30 uM after 0.5 to 1 hrs by HPLC method; assay type: ADME, cell-based, Canis lupus familiaris; conditions: dog, mdck-ii; in short: as §1
[5] = Permeability surface area for passive diffusion in MDCK2 cells assessed as transport at 200 uM after 0.5 to 1 hrs by HPLC method; assay type: ADME, cell-based, Canis lupus familiaris; conditions: dog, mdck-ii; in short: as §1
[6] = Permeability surface area for passive diffusion in MDCK2 cells assessed as transport at 10 uM after 0.5 to 1 hrs by HPLC method; assay type: ADME, cell-based, Canis lupus familiaris; conditions: dog, mdck-ii; in short: as §1
[7] = substrate: COc1ccnc(C[S@+]([O-])c2nc3cc(OC(F)F)ccc3[nH]2)c1OC; assay: (§2) Drug transport in MDCK2 cells expressing rat ABCG2 assessed as ABCG2-mediated transport by HPLC method; assay type: ADME, cell-based, MDCK-II
In short: (§3)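 Kinetics came from the same Transwell bidirectional flux runs in rat Abcg2- or human ABCG2-MDCKII, with donor 3–200 μM single isomer. Cellular concentrations were predicted from a three-compartment model using PS_D from mock cells and PS_PC from mannitol. Apparent apical efflux permeability was fitted against predicted cellular concentration by saturable kinetics to give K_M and T_max.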

[8] = substrate: COc1ccnc(C[S@@+]([O-])c2nc3cc(OC(F)F)ccc3[nH]2)c1OC; assay: as §2; assay type: ADME, cell-based, MDCK-II; in short: as §3
[9] = substrate: COc1ccnc(C[S@+]([O-])c2nc3cc(OC(F)F)ccc3[nH]2)c1OC; assay: (§4) Drug transport in MDCK2 cells expressing human ABCG2 assessed as ABCG2-mediated transport by HPLC method; assay type: ADME, cell-based, MDCK-II; in short: as §3
[10] = substrate: COc1ccnc(C[S@@+]([O-])c2nc3cc(OC(F)F)ccc3[nH]2)c1OC; assay: as §4; assay type: ADME, cell-based, MDCK-II; in short: as §3

Papp [1]: 244 uL/hr/cm2 | Papp [2]: 231 uL/hr/cm2 | Papp [3]: 251 uL/hr/cm2 | Papp [4]: 226 uL/hr/cm2 | Papp [5]: 271 uL/hr/cm2 | Papp [6]: 242 uL/hr/cm2
Molecule: COc1ccnc(C[S+]([O-])c2nc3ccc(OC(F)F)cc3[nH]2)c1OC (racemic) [PANTOPRAZOLE]

B1: Broad substrate specificity ATP-binding cassette transporter ABCG2 (Rattus norvegicus) (protein)
chain: MSSSNDHVLVPMSQRNKNGLPGMSSRGARTLAEGDVLSFHHITYRVKVKSGFLVRKTAEKEILSDINGIMKPGLNAILGPTGGGKSSLLDVLAARKDPRGLSGDVLINGAPQPANFKCSSGYVVQDDVVMGTLTVRENLQFSAALRLPKAMKTHEKNERINTIIKELGLDKVADSKVGTQFTRGISGGERKRTSIGMELITDPSILFLDEPTTGLDSSTANAVLLLLKRMSKQGRTIIFSIHQPRYSIFKLFDSLTLLASGKLMFHGPAQKALEYFASAGYHCEPYNNPADFFLDVINGDSSAVMLNRGEQDHEANKTEEPSKREKPIIENLAEFYINSTIYGETKAELDQLPVAQKKKGSSAFREPVYVTSFCHQLRWIARRSFKNLLGNPQASVAQLIVTVILGLIIGALYFGLKNDPTGMQNRAGVFFFLTTNQCFTSVSAVELFVVEKKLFIHEYISGYYRVSSYFFGKLVSDLLPMRFLPSVIYTCILYFMLGLKRTVEAFFIMMFTLIMVAYTASSMALAIAAGQSVVSVATLLMTISFVFMMLFSGLLVNLRTIGPWLSWLQYFSIPRYGFTALQHNEFLGQEFCPGLNVTMNSTCVNSYTICTGNDYLINQGIDLSPWGLWRNHVALACMIIIFLTIAYLKLLFLKKYS
Km [7]: 0.25 µM | Km [8]: 1.85 µM

B2: Broad substrate specificity ATP-binding cassette transporter ABCG2 (Homo sapiens) (protein)
chain: MSSSNVEVFIPVSQGNTNGFPATASNDLKAFTEGAVLSFHNICYRVKLKSGFLPCRKPVEKEILSNINGIMKPGLNAILGPTGGGKSSLLDVLAARKDPSGLSGDVLINGAPRPANFKCNSGYVVQDDVVMGTLTVRENLQFSAALRLATTMTNHEKNERINRVIQELGLDKVADSKVGTQFIRGVSGGERKRTSIGMELITDPSILFLDEPTTGLDSSTANAVLLLLKRMSKQGRTIIFSIHQPRYSIFKLFDSLTLLASGRLMFHGPAQEALGYFESAGYHCEAYNNPADFFLDIINGDSTAVALNREEDFKATEIIEPSKQDKPLIEKLAEIYVNSSFYKETKAELHQLSGGEKKKKITVFKEISYTTSFCHQLRWVSKRSFKNLLGNPQASIAQIIVTVVLGLVIGAIYFGLKNDSTGIQNRAGVLFFLTTNQCFSSVSAVELFVVEKKLFIHEYISGYYRVSSYFLGKLLSDLLPMRMLPSIIFTCIVYFMLGLKPKADAFFVMMFTLMMVAYSASSMALAIAAGQSVVSVATLLMTICFVFMMIFSGLLVNLTTIASWLSWLQYFSIPRYGFTALQHNEFLGQNFCPGLNATGNNPCNYATCTGEEYLVKQGIDLSPWGLWKNHVALACMIVIFLTIAYLKLLFLKKYS
Km [9]: 0.59 µM | Km [10]: 5.32 µM
